Laboratory results reported in ChEMBL document CHEMBL4138274, “Multiflorumisides A-G, Dimeric Stilbene Glucosides with Rare Coupling Patterns from the Roots of Polygonum multiflorum” (J Nat Prod, 2018).

Legend:
RAW264.7 [1] = experiment: Cytotoxicity against LPS-stimulated mouse RAW264.7 cells assessed as effect on cell viability at 20 uM after 48 hrs by MTT assay; format: cell-based; conditions: raw264.7, 48 h
Summary of the method: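 Viability by MTT on RAW264.7 cells seeded at 4 × 10^4 per well and held 2 h at 37 °C in humidified 5% CO2. Cells were then treated for 48 h at 37 °C with LPS (200 ng/mL) together with serially diluted test compound.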

RAW264.7 [2] = experiment: Antiinflammatory activity in mouse RAW264.7 cells assessed as inhibition of LPS-stimulated nitric oxide production at 20 uM after 48 hrs by Griess assay relative to control; format: functional; conditions: RAW264.7, 48 h
Summary of the method: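 RAW264.7 cells seeded at 4 × 10^4 per well, held 2 h at 37 °C in humidified 5% CO2, then exposed to LPS (200 ng/mL) plus serially diluted test compound for 48 h at 37 °C. Supernatant was mixed 1:1 with Griess reagent, incubated 15 min, and absorbance read at 540 nm as a nitrite measure.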

SMILES | Activity (RAW264.7 [1]) | inhibition at 20 µM (RAW264.7 [2]) [%]
OC[C@H]1O[C@@H](Oc2c(O)cc(O)cc2[C@H]2[C@H](c3ccc(O)cc3)c3c(O)cc(O)c(O[C@@H]4O[C@H](CO)[C@@H](O)[C@H](O)[C@H]4O)c3C[C@H]2c2ccc(O)cc2)[C@H](O)[C@@H](O)[C@@H]1O | Non-Toxic | 
OC[C@H]1O[C@@H](Oc2c(O)cc(O)cc2[C@H]2[C@H](c3ccc(O)cc3)[C@H](c3cc(O)cc(O)c3O[C@@H]3O[C@H](CO)[C@@H](O)[C@H](O)[C@H]3O)[C@H]2c2ccc(O)cc2)[C@H](O)[C@@H](O)[C@@H]1O | Non-Toxic | 22.4
OC[C@H]1O[C@@H](Oc2c(O)cc(O)cc2[C@@H]2[C@@H](c3ccc(O)cc3)[C@H](c3ccc(O)cc3)[C@H]2c2cc(O)cc(O)c2O[C@@H]2O[C@H](CO)[C@@H](O)[C@H](O)[C@H]2O)[C@H](O)[C@@H](O)[C@@H]1O | Non-Toxic | 22
OC[C@H]1O[C@@H](Oc2c(O)cc(O)cc2[C@@H]2[C@@H](c3ccc(O)cc3)c3c(O)cc(O)c(O[C@@H]4O[C@H](CO)[C@@H](O)[C@H](O)[C@H]4O)c3C[C@H]2c2ccc(O)cc2)[C@H](O)[C@@H](O)[C@@H]1O | Non-Toxic | 
OC[C@H]1O[C@@H](Oc2c(O)cc(O)cc2[C@@H]2[C@@H](c3ccc(O)cc3)[C@@H](c3ccc(O)cc3)[C@@H]2c2cc(O)cc(O)c2O[C@@H]2O[C@H](CO)[C@@H](O)[C@H](O)[C@H]2O)[C@H](O)[C@@H](O)[C@@H]1O | Non-Toxic | 16.8
OC[C@H]1O[C@@H](Oc2c(O)cc(O)cc2[C@H]2[C@H](c3ccc(O)cc3)[C@@H](c3cc(O)cc(O)c3O[C@@H]3O[C@H](CO)[C@@H](O)[C@H](O)[C@H]3O)[C@@H]2c2ccc(O)cc2)[C@H](O)[C@@H](O)[C@@H]1O | Non-Toxic | 16.7
OC[C@H]1O[C@@H](Oc2c(O)cc(O)cc2[C@H]2[C@@H](c3ccc(O)cc3)c3c(O)cc(O)c(O[C@@H]4O[C@H](CO)[C@@H](O)[C@H](O)[C@H]4O)c3C[C@@H]2c2ccc(O)cc2)[C@H](O)[C@@H](O)[C@@H]1O | Non-Toxic | 
C[C@@H]1C[C@H]2[C@@H]3CCC4=CC(=O)C=C[C@]4(C)[C@@]3(F)[C@@H](O)C[C@]2(C)[C@@]1(O)C(=O)CO [DEXAMETHASONE] |  | 60.9
